# Measurements reported in ChEMBL document CHEMBL1165943, “Design and synthesis of new anticancer pyrimidines with multiple-kinase inhibitory effect” (Bioorg Med Chem, 2010).
# Active and inactive are the calls of the source. The calls are words filed in the database; no cut-off is given here.
# Key:
# ACHN = test: Cytotoxicity against human ACHN cells assessed as cell growth at 0.001 uM after 48 hrs by sulforhodamine B assay; format: functional; conditions: read-out: Activity
# Outline: (§1)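 Cells grown in RPMI 1640 with 5% FBS and 2 mM L-glutamine, seeded at 5,000–40,000 cells/well by doubling time. Time-zero plates TCA-fixed after 24 h. Five concentrations (10-fold or half-log dilutions from DMSO stock) added; 48 h at 37 °C, 5% CO2. Cold TCA fixation (final 10%, 60 min, 4 °C), 0.4% SRB stain, dye solubilized in 10 mM trizma base, A515.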
# LOX IMVI [1] = test: Cytotoxicity against human LOXIMVI cells assessed as cell growth at 100 nM after 48 hrs by sulforhodamine B assay; format: functional; conditions: read-out: Activity
# SK-MEL-2 = test: Cytotoxicity against human SK-MEL-2 cells assessed as cell growth at 0.001 uM after 48 hrs by sulforhodamine B assay; format: functional; conditions: SK-MEL-2, 48 h, read-out: Activity
# UO-31 [2] = test: Cytotoxicity against human UO31 cells assessed as cell growth at 0.001 uM after 48 hrs by sulforhodamine B assay; format: functional; conditions: UO-31, 48 h, read-out: Activity
# DU-145 [3] = test: Cytotoxicity against human DU145 cells assessed as cell growth at 100 nM after 48 hrs by sulforhodamine B assay; format: functional; conditions: DU-145, 48 h, read-out: Activity
# CAKI-1 [4] = test: Cytotoxicity against human Caki1 cells assessed as cell growth at 100 nM after 48 hrs by sulforhodamine B assay; format: functional; conditions: CAKI-1, 48 h, read-out: Activity
# EKVX = test: Growth inhibition of human EKVX cells after 48 hrs by sulforhodamine B assay; format: functional, cell-based; conditions: for CC50: read-out: LC50 (the source's name)
# Outline: (§2)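 Cells grown in RPMI 1640 with 5% FBS and 2 mM L-glutamine, seeded at 5,000–40,000 cells/well according to doubling time. After 24 h, time-zero plates are TCA-fixed. Five concentrations (10-fold or ½log dilutions, DMSO stocks) are applied for 48 h at 37 °C, 5% CO₂. Cells are TCA-fixed, SRB-stained and read at 515 nm. IC₅₀ is taken from [(Ti−Tz)/(C−Tz)]×100 = 50.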
# MDA-MB-231 = test: Cytotoxicity against human MDA-MB-231 cells assessed as cell growth at 0.01 uM after 48 hrs by sulforhodamine B assay; format: functional; conditions: MDA-MB-231, 48 h, read-out: Activity
# SW-620 = test: Cytotoxicity against human SW620 cells assessed as cell growth at 1 uM after 48 hrs by sulforhodamine B assay; format: functional; conditions: SW-620, 48 h, read-out: Activity
# UACC-257 = test: Cytotoxicity against human UACC257 cells assessed as cell growth at 0.001 uM after 48 hrs by sulforhodamine B assay; format: functional; conditions: UACC-257, 48 h, read-out: Activity
# CAKI-1 [5] = test: Cytotoxicity against human Caki1 cells assessed as cell growth at 10 uM after 48 hrs by sulforhodamine B assay; format: functional; conditions: CAKI-1, 48 h, read-out: Activity; outline: as §1
# UO-31 [6] = test: Growth inhibition of human UO31 cells after 48 hrs by sulforhodamine B assay; format: functional, cell-based; conditions: UO-31, 48 h; for CC50: read-out: LC50 (the source's name); outline: as §2
# NCI-H460 = test: Cytotoxicity against human NCI-H460 cells assessed as cell growth at 100 nM after 48 hrs by sulforhodamine B assay; format: functional; conditions: NCI-H460, 48 h, read-out: Activity
# SN12C = test: Cytotoxicity against human SN12C cells assessed as cell growth at 0.001 uM after 48 hrs by sulforhodamine B assay; format: functional; conditions: read-out: Activity
# BT-549 = test: Cytotoxicity against human BT549 cells assessed as cell growth at 0.001 uM after 48 hrs by sulforhodamine B assay; format: functional; conditions: BT-549, 48 h, read-out: Activity; outline: as §1
# Malme-3M = test: Cytotoxicity against human MALME-3M cells assessed as cell growth at 100 nM after 48 hrs by sulforhodamine B assay; format: functional; conditions: read-out: Activity
# [7] = Cytotoxicity against human Hs 578T cells assessed as cell growth at 1 uM after 48 hrs by sulforhodamine B assay; format: functional; conditions: read-out: Activity
# K562 = test: Growth inhibition of human K562 cells after 48 hrs by sulforhodamine B assay; format: functional, cell-based; conditions: for CC50: read-out: LC50 (the source's name); outline: as §2
# U-251 = test: Cytotoxicity against human U251 cells assessed as cell growth at 10 uM after 48 hrs by sulforhodamine B assay; format: functional; conditions: U-251, 48 h, read-out: Activity
# HL-60(TB) = test: Growth inhibition of human HL-60(TB) cells after 48 hrs by sulforhodamine B assay; format: functional, cell-based; conditions: HL-60, 48 h; for CC50: read-out: LC50 (the source's name)
# Outline: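 HL-60(TB) suspension cells in RPMI 1640 with 5% FBS receive five 10-fold or ½log drug dilutions from DMSO stock for 48 h at 37 °C, 5% CO2. Settled cells are TCA-fixed, SRB-stained and read at 515 nm against a time-zero plate. […] is solved from [(Ti−Tz)/(C−Tz)]×100 = 50.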
# M14 = test: Cytotoxicity against human M14 cells assessed as cell growth at 10 uM after 48 hrs by sulforhodamine B assay; format: functional; conditions: M14, 48 h, read-out: Activity
# NCI-H23 = test: Cytotoxicity against human NCI-H23 cells assessed as cell growth at 10 uM after 48 hrs by sulforhodamine B assay; format: functional; conditions: NCI-H23, 48 h, read-out: Activity
# NCI-H522 = test: Cytotoxicity against human NCI-H522 cells assessed as cell growth at 100 nM after 48 hrs by sulforhodamine B assay; format: functional; conditions: NCI-H522, 48 h, read-out: Activity
# NCI/ADR-RES = test: Cytotoxicity against human NCI/ADR-RES cells assessed as cell growth at 0.01 uM after 48 hrs by sulforhodamine B assay; format: functional; conditions: read-out: Activity
# HCT-15 = test: Cytotoxicity against human HCT15 cells assessed as cell growth at 0.01 uM after 48 hrs by sulforhodamine B assay; format: functional; conditions: HCT-15, 48 h, read-out: Activity
# DU-145 [8] = test: Cytotoxicity against human DU145 cells assessed as cell growth at 0.001 uM after 48 hrs by sulforhodamine B assay; format: functional; conditions: DU-145, 48 h, read-out: Activity
# LOX IMVI [9] = test: Growth inhibition of human LOXIMVI cells after 48 hrs by sulforhodamine B assay; format: functional, cell-based; conditions: for CC50: read-out: LC50 (the source's name); outline: as §2
# MDA-MB-435 = test: Cytotoxicity against human MDA-MB-435 cells assessed as cell growth at 0.01 uM after 48 hrs by sulforhodamine B assay; format: functional; conditions: MDA-MB-435, 48 h, read-out: Activity
# OVCAR-3 = test: Cytotoxicity against human OVCAR-3 cells assessed as cell growth at 1 uM after 48 hrs by sulforhodamine B assay; format: functional; conditions: OVCAR-3, 48 h, read-out: Activity
# SF-295 = test: Cytotoxicity against human SF295 cells assessed as cell growth at 10 uM after 48 hrs by sulforhodamine B assay; format: functional; conditions: SF-295, 48 h, read-out: Activity
structure (smiles),measurement,setting,value
CC(=O)c1ccccc1-c1ccc(-c2ccnc(NC(=O)Nc3cc(N4CCOCC4)cc(C(F)(F)F)c3)n2)cn1,growth at 0.001 µM,ACHN,97%
same,growth at 0.1 µM,LOX IMVI [1],90%
same,growth at 0.001 µM,SK-MEL-2,102%
same,growth at 0.001 µM,UO-31 [2],85%
same,growth at 0.1 µM,DU-145 [3],77%
same,growth at 0.1 µM,CAKI-1 [4],84%
same,GI50,EKVX,> 100 µM
same,IC50,EKVX,> 100 µM
same,TGI,EKVX,> 100 µM
same,CC50,EKVX,> 100 µM
same,growth at 0.01 µM,MDA-MB-231,99%
same,growth at 1 µM,SW-620,84%
same,growth at 0.001 µM,UACC-257,89%
same,growth at 10 µM,CAKI-1 [5],86%
same,GI50,UO-31 [6],> 5.46 µM
same,IC50,UO-31 [6],> 100 µM
same,TGI,UO-31 [6],> 100 µM
same,CC50,UO-31 [6],> 100 µM
same,growth at 0.1 µM,NCI-H460,91%
same,growth at 0.001 µM,SN12C,93%
same,growth at 0.001 µM,BT-549,101%
same,growth at 0.1 µM,Malme-3M,78%
same,growth at 1 µM,[7],22%
same,GI50,"K562; K562, 48 h",> 100 µM
same,IC50,"K562; K562, 48 h",> 100 µM
same,TGI,"K562; K562, 48 h",> 100 µM
same,CC50,"K562; K562, 48 h",> 100 µM
same,growth at 10 µM,U-251,39%
same,GI50,HL-60(TB),> 100 µM
same,IC50,HL-60(TB),> 100 µM
same,TGI,HL-60(TB),> 100 µM
same,CC50,HL-60(TB),> 100 µM
same,growth at 10 µM,M14,86%
same,growth at 10 µM,NCI-H23,60%
same,growth at 0.1 µM,NCI-H522,101%
same,growth at 0.01 µM,NCI/ADR-RES,98%
same,growth at 0.01 µM,HCT-15,98%
same,growth at 0.001 µM,DU-145 [8],100%
same,GI50,LOX IMVI [9],34.9 µM
same,IC50,LOX IMVI [9],> 100 µM
same,TGI,LOX IMVI [9],> 100 µM
same,CC50,LOX IMVI [9],> 100 µM
same,growth at 0.01 µM,MDA-MB-435,95%
same,growth at 1 µM,OVCAR-3,70%
same,growth at 10 µM,SF-295,48%
CC(=O)Nc1cccc(-c2ccc(-c3ccnc(NC(=O)Nc4cc(C(F)(F)F)cc(C(F)(F)F)c4)n3)cn2)c1.Cl,growth at 0.001 µM,ACHN,101%
same,growth at 0.1 µM,LOX IMVI [1],81%
same,growth at 0.001 µM,SK-MEL-2,95%
same,growth at 0.001 µM,UO-31 [2],90%
same,growth at 0.1 µM,DU-145 [3],102%
same,growth at 0.1 µM,CAKI-1 [4],64%
same,GI50,EKVX,1.44 µM
same,IC50,EKVX,1.44 µM
same,TGI,EKVX,5.71 µM
same,CC50,EKVX,> 100 µM
same,growth at 0.01 µM,MDA-MB-231,93%
same,growth at 1 µM,SW-620,-33%
same,growth at 0.001 µM,UACC-257,94%
same,growth at 10 µM,CAKI-1 [5],-36%
same,GI50,UO-31 [6],5.51 µM
same,IC50,UO-31 [6],5.51 µM
same,TGI,UO-31 [6],23.2 µM
same,CC50,UO-31 [6],61.7 µM
same,growth at 0.1 µM,NCI-H460,79%
same,growth at 0.001 µM,SN12C,94%
same,growth at 0.001 µM,BT-549,100%
same,growth at 0.1 µM,Malme-3M,93%
same,growth at 1 µM,[7],43%
same,TGI,K562,inactive
same,GI50,"K562; K562, 48 h",1.87 µM
same,IC50,"K562; K562, 48 h",1.87 µM
same,CC50,"K562; K562, 48 h",> 100 µM
same,growth at 10 µM,U-251,-96%
same,GI50,HL-60(TB),3.78 µM
same,IC50,HL-60(TB),3.78 µM
same,TGI,HL-60(TB),96.1 µM
same,CC50,HL-60(TB),> 100 µM
same,growth at 10 µM,M14,100%
same,growth at 10 µM,NCI-H23,-69%
same,growth at 0.1 µM,NCI-H522,72%
same,growth at 0.01 µM,NCI/ADR-RES,94%
same,growth at 0.01 µM,HCT-15,91%
same,growth at 0.001 µM,DU-145 [8],112%
same,GI50,LOX IMVI [9],1.79 µM
same,IC50,LOX IMVI [9],1.79 µM
same,TGI,LOX IMVI [9],inactive
same,CC50,LOX IMVI [9],> 100 µM
same,growth at 0.01 µM,MDA-MB-435,97%
same,growth at 1 µM,OVCAR-3,-52%
same,growth at 10 µM,SF-295,-33%
